Results of several laboratories.
Protocols differ between the studies behind these lines.
Cell line: MDA-MB-468
Read-out: cell growth or viability

Compound | method | concentration | time | measurement | value
COc1ccc(C(=O)/C=C/c2cccc(Br)c2)cc1S(N)(=O)=O | SRB | 10 µM | – | inhibition | 154%
Cc1ncsc1-c1ccc(CNC(=O)[C@@H]2C[C@@H](O)CN2C(=O)[C@@H](NC(=O)CCCCCCCCCC(=O)N2CCN(CC[C@H](NC(=O)C3(N)CCN(c4ncnc5[nH]ccc45)CC3)c3ccc(Cl)cc3)CC2)C(C)(C)C)cc1 | – | – | 72 h | GI50 | 0.49 µM
COc1ccc(C(=O)/C=C/c2ccc(Cl)c(Cl)c2)cc1S(N)(=O)=O | SRB | 10 µM | – | inhibition | 119%
Cc1cc(NS(=O)(=O)c2ccc(NC(=O)COc3ccc(C(C)(C)c4ccccc4)cc3)cc2)nc(C)n1 | MTT | – | 48 h | IC50 | 44.3 µM
CC(=O)c1c(C)c2cnc(Nc3ccc(N4CCNCC4)cn3)nc2n(C2CCCC2)c1=O | resazurin | – | – | GI50 | 7.5 µM
Cc1cc(NCCCCCCCCNc2cc(C)nc3cc(N)ccc23)c2ccc(N)cc2n1 | MTT | – | – | IC50 | 5.1 µM
COc1cc(-c2ccc(-c3ccc(C(=N)N)nc3)s2)cc(OC)c1OC | SRB | – | – | GI50 | 1.74 µM
c1csc(-c2c3ccccc3cc3c2ccc2ccccc23)c1 | MTT | – | – | IC50 | 34 µM
NC1(C(=O)N[C@@H](CCO)c2ccc(Cl)cc2)CCN(c2ncnc3[nH]ccc23)CC1 | – | – | 72 h | GI50 | > 8 µM
COc1ccc(-c2ccc(-c3ccc(C(=N)N)nc3)s2)cc1Cl | SRB | – | – | GI50 | 1.74 µM
Cc1cc(NCCCCCCCNc2cc(C)nc3cc(N)ccc23)c2ccc(N)cc2n1 | MTT | – | 96 h | IC50 | 16 µM
CCc1ccc(N2NC(=O)/C(=C/c3ccc(-c4ccc(S(=O)(=O)Nc5nccs5)cc4)o3)C2=O)cc1 | MTT | – | 72 h | IC50 | 73.5 µM
